Experimental data taken from ChEMBL document CHEMBL1122032, “Dopaminergic activity of substituted 6-chloro-1-phenyl-2,3,4,5-tetrahydro-1H-3-benzazepines” (J Med Chem, 1982).
Activity calls are given as the source filed them. No cut-off for these calls is given here.

Legend:
Canis familiaris [1] = species on record: Canis familiaris; assay: Renal vascular resistance was calculated as the ratio of the mean arterial blood pressure / mean renal blood flow; Highly significant activity; format: functional, organism-based; settings: Canis lupus familiaris
Rattus norvegicus [2] = assay: Central dopaminergic activity for minimum concentration which produced 500 rotations at the dose of 10 mg/kg (i.p.) in 2 h; I=Inactive; format: functional, organism-based; parameters: dose 10 mg/kg
Summary of the method: (§1)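 Rats with substantia nigra lesions scored for contralateral rotation after intraperitoneal dosing (routine), oral dosing for selected compounds, or intracaudal administration for intrinsic activity. RD500 and RD1000 are the minimum doses giving 500 and 1000 turns, respectively, in 2 h.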

Canis familiaris [3] = species on record: Canis familiaris; assay: Renal blood flow was measured in dogs; Highly significant activity; format: functional, organism-based; settings: Canis lupus familiaris; Kidney
[4] = Selectivity ratio of Compound as ratio of ED15 relative to iliac vascular resistance(IVR) ED30; format: functional
Summary of the method: (§2)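 Secondary renal screen in anesthetized dogs: cumulative dose-response by infusing drug at progressively increasing rates, 5 min per dose level. RVR ED15 is the average minimum cumulative dose lowering RVR by 15%; maximum effect is the average maximum % fall in RVR. Selectivity ratios are separations between RVR ED15 and doses giving 30% change in iliac vascular resistance, 20% in MABP, 20% in HR.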

[5] = Selectivity ratio of compound as ED15 relative to heart rate(HR) ED20; format: functional; summary of the method: as §2
Canis familiaris [6] = assay: Compound was evaluated for determining renal vascular resistance(iv) in dogs; format: functional, Canis lupus familiaris; summary of the method: as §2
[7] = Selectivity ratio of compound as ratio of ED15 relative to mean arterial blood pressure(MABP) ED20; format: functional; summary of the method: as §2
Canis familiaris [8] = species on record: Canis familiaris; assay: Compound was evaluated for average maximum percent decrease in renal vascular resistance in dogs; format: functional, Canis lupus familiaris; summary of the method: as §2
Canis familiaris [9] = species on record: Canis familiaris; assay: Renal vascular resistance was calculated as the ratio of the mean arterial blood pressure / mean renal blood flow; I=Inactive; format: functional, organism-based; settings: Canis lupus familiaris
Rattus norvegicus [10] = species on record: Rattus norvegicus; assay: Adenylase cyclase activity in rat striatal membranes at the concentration of 10e-5; format: functional; settings: Striatum, Membrane
Rattus norvegicus [11] = species on record: Rattus norvegicus; assay: Adenylase cyclase activity in rat striatal membranes at the concentration of 10e-6; format: functional; settings: Striatum, Membrane
Rattus norvegicus [12] = assay: Central dopaminergic activity for minimum concentration which produced 500 rotations at the dose of 10 mg/kg (i.p.) in 2 h; format: functional; settings: route intraperitoneal; summary of the method: as §1
Canis familiaris [13] = species on record: Canis familiaris; assay: Renal blood flow was measured in dogs; I=Inactive; format: functional, organism-based; settings: Canis lupus familiaris; Kidney
Rattus norvegicus [14] = assay: Central dopaminergic activity against contralateral rotation(1000) in lesioned rats(po) in 2 h; format: functional
Summary of the method: (§3)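 Oral dosing in rats with substantia nigra lesions, scoring contralateral rotations. RD1000 is the minimum dose producing 1000 turns in 2 h.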

Rattus norvegicus [15] = assay: Central dopaminergic activity for minimum concentration which produced 500 rotations(ip) in 2 h; format: functional; summary of the method: as §1
Rattus norvegicus [16] = species on record: Rattus norvegicus; assay: Adenylase cyclase activity in rat striatal membranes; format: functional, organism-based, Membrane; settings: Striatum
Canis familiaris [17] = species on record: Canis familiaris; assay: Renal blood flow was measured in dogs; Significant activity; format: functional, organism-based; settings: Canis lupus familiaris; Kidney
Canis familiaris [18] = species on record: Canis familiaris; assay: Renal vascular resistance was calculated as the ratio of the mean arterial blood pressure / mean renal blood flow; Significant activity; format: functional, organism-based; settings: Canis lupus familiaris
Rattus norvegicus [19] = assay: Central dopaminergic activity against contralateral rotation(1000) in lesioned rats at the dose of 10 mg/kg (p.o.) in 2 h; format: functional; settings: route oral; summary of the method: as §3
Rattus norvegicus [20] = species on record: Rattus norvegicus; assay: Adenylase cyclase activity in rat striatal membranes at the concentration of 10e-7; format: functional; settings: Striatum, Membrane
Rattus norvegicus [21] = assay: Central dopaminergic activity for minimum concentration which produced 500 rotations at the dose of 2 mg/kg (i.p.) in 2 h; I=Inactive; format: functional, organism-based; parameters: dose 2 mg/kg; summary of the method: as §1
Rattus norvegicus [22] = assay: Central dopaminergic activity for minimum concentration which produced 500 rotations at the dose of 2.0 mg/kg (i.p.) in 2 h; I=Inactive; format: functional, organism-based; parameters: dose 2 mg/kg; summary of the method: as §1

Compound | RVR (Canis familiaris [1]) | RBF (Canis familiaris [3]) | Ratio [4] | Ratio [5] | RVR ED15 (Canis familiaris [6]) | Ratio [7] | Decrease RVR (Canis familiaris [8]) | RVR (Canis familiaris [9]) | DA response (Rattus norvegicus [10]) | DA response (Rattus norvegicus [11]) | RD500 (Rattus norvegicus [15]) | other results
COc1ccc(CN2CCc3c(cc(O)c(O)c3Cl)C(c3ccccc3)C2)cc1 (stereo not given) | Significant activity | Highly significant activity | – | – | – | – | – | – | – | – | – | RD500 (Rattus norvegicus [2]): inactive
NCCc1ccc(O)c(O)c1 [DOPAMINE] | Active | Active | 56 | 141 | 0.0027 mg/kg | 113 | 36% | – | – | – | – | –
Br.Cc1ccccc1C1CNCCc2c1cc(O)c(O)c2Cl (stereo not given) | – | – | – | – | – | – | – | inactive | 55% | 30% | – | Contralateral turns in 2 h (Rattus norvegicus [12]): 663 turns/2 h; RBF (Canis familiaris [13]): inactive
CC(=O)Oc1cc2c(c(Cl)c1OC(C)=O)CCN(C)CC2c1ccccc1.Cl (stereo not given) | – | – | – | – | – | – | – | inactive | – | – | 0.025 mg/kg | RD1000 (Rattus norvegicus [14]): 2.2 mg/kg; RBF (Canis familiaris [13]): inactive
Br.Oc1cccc(C2CNCCc3c2cc(O)c(O)c3Cl)c1 (stereo not given) | – | – | 34 | 1029 | 0.00035 mg/kg | >6072 | 49% | – | – | – | – | EC50 (Rattus norvegicus [16]): 45 nM; RBF (Canis familiaris [17]): Significant activity; RD500 (Rattus norvegicus [2]): inactive; RVR (Canis familiaris [18]): Significant activity
Br.C=CCN1CCc2c(cc(O)c(O)c2Cl)C(c2ccc(Cl)c(O)c2)C1 (stereo not given) | – | Highly significant activity | – | >319 | 0.019 mg/kg | >319 | 39% | – | – | – | – | RD500 (Rattus norvegicus [2]): inactive; RVR (Canis familiaris [18]): Significant activity
Br.CCCCN1CCc2c(cc(O)c(O)c2Cl)C(c2ccccc2)C1 (stereo not given) | – | – | – | – | – | – | – | inactive | 90% | 85% | – | Contralateral turns in 2 h (Rattus norvegicus [12]): 611 turns/2 h; RBF (Canis familiaris [13]): inactive
Cl.Oc1cc2c(c(Cl)c1O)CCN(Cc1ccco1)CC2c1ccccc1 (stereo not given) | Significant activity | Highly significant activity | > 6070 | >6072 | 0.2 mg/kg | >6072 | 26% | – | 82% | 41% | – | Contralateral turns in 2 h (Rattus norvegicus [12]): 611 turns/2 h
CC(=O)Oc1cc2c(c(Cl)c1OC(C)=O)CCNCC2c1ccccc1 (stereo not given) | Significant activity | Highly significant activity | – | – | – | – | – | – | – | – | – | –
Br.Cc1cccc(C2CN(C)CCc3c2cc(O)c(O)c3Cl)c1 (stereo not given) | – | – | – | – | – | – | – | inactive | 14% | 15% | 0.041 mg/kg | RD1000 (Rattus norvegicus [14]): 2 mg/kg; RBF (Canis familiaris [13]): inactive
Br.OCCN1CCc2c(cc(O)c(O)c2Cl)C(c2ccccc2)C1 (stereo not given) | – | – | 929 | >6072 | 0.0045 mg/kg | >6072 | 42% | inactive | – | – | – | RBF (Canis familiaris [17]): Significant activity; Contralateral turns in 2 h (Rattus norvegicus [12]): 1310 turns/2 h
Br.C=CCN1CCc2c(cc(O)c(O)c2Cl)C(c2ccccc2)C1 (stereo not given) | Active | Active | – | – | – | – | – | – | – | – | 0.03 mg/kg | –
Br.Cc1ccc(C2CNCCc3c2cc(O)c(O)c3Cl)cc1 (stereo not given) | – | – | – | – | – | – | – | inactive | 42% | 23% | – | Contralateral turns in 2 h (Rattus norvegicus [12]): 420 turns/2 h; RBF (Canis familiaris [13]): inactive
Br.Oc1cc2c(c(Cl)c1O)CCNCC2c1cccc(Cl)c1 (stereo not given) | – | Highly significant activity | – | – | – | – | – | inactive | 90% | 82% | 0.3 mg/kg | RD1000 (Rattus norvegicus [19]): 602 turns/2 h
Br.Oc1ccc(C2CNCCc3c2cc(O)c(O)c3Cl)cc1Cl (stereo not given) | – | – | -1 | 0 | 0.099 mg/kg | -3 | 56% | inactive | – | – | – | RBF (Canis familiaris [17]): Significant activity; RD500 (Rattus norvegicus [2]): inactive
Br.Cc1cccc(C2CNCCc3c2cc(O)c(O)c3Cl)c1 (stereo not given) | Significant activity | Highly significant activity | 1 | 7 | 0.015 mg/kg | >6072 | 56% | – | 94% | – | 0.47 mg/kg | DA response (Rattus norvegicus [20]): 76%
Br.Oc1cc(C2CNCCc3c2cc(O)c(O)c3Cl)ccc1Cl (stereo not given) | Significant activity | Highly significant activity | > 249 | >249 | 0.061 mg/kg | >249 | 25% | – | – | – | – | RD500 (Rattus norvegicus [2]): inactive
Br.Oc1cc2c(c(Cl)c1O)CCNCC2c1ccc(Cl)cc1 (stereo not given) | – | – | – | – | – | – | – | inactive | 68% | 52% | 3.4 mg/kg | RBF (Canis familiaris [13]): inactive
Br.Oc1ccc(C2CNCCc3c2cc(O)c(O)c3Cl)cc1Br (stereo not given) | – | – | 15 | >2995 | 0.002 mg/kg | >2995 | 26% | – | – | – | – | –
Br.C=CCN1CCc2c(cc(O)c(O)c2Cl)C(c2cccc(Cl)c2)C1 (stereo not given) | – | Highly significant activity | > 6070 | >6072 | 0.022 mg/kg | >6072 | 38% | inactive | 83% | 92% | 0.11 mg/kg | RD1000 (Rattus norvegicus [19]): 1160 turns/2 h
Br.C=CCN1CCc2c(cc(O)c(O)c2Cl)C(c2cccc(C)c2)C1 (stereo not given) | Significant activity | Highly significant activity | – | – | – | – | – | – | 96% | – | 0.04 mg/kg | RD1000 (Rattus norvegicus [14]): 3 mg/kg; DA response (Rattus norvegicus [20]): 86%
Br.Oc1cc2c(c(Cl)c1O)CCNCC2c1cc(Cl)c(O)c(Cl)c1 (stereo not given) | – | – | > 37 | >37 | 0.165 mg/kg | >37 | 18% | – | – | – | – | RBF (Canis familiaris [17]): Significant activity; RD500 (Rattus norvegicus [2]): inactive; RVR (Canis familiaris [18]): Significant activity
CCCN1CCc2c(cc(O)c(O)c2Cl)C(c2ccccc2)C1 (stereo not given) | – | – | – | – | – | – | – | inactive | – | – | – | RD500 (Rattus norvegicus [21]): inactive; RBF (Canis familiaris [17]): Significant activity
Br.CN1CCc2c(cc(O)c(O)c2Cl)C(c2cccc(Cl)c2)C1 (stereo not given) | – | – | – | – | – | – | – | inactive | 13% | 22% | 0.03 mg/kg | RD1000 (Rattus norvegicus [14]): 3.2 mg/kg; RBF (Canis familiaris [13]): inactive
Cl.Oc1cc2c(c(Cl)c1O)CCN(Cc1cccs1)CC2c1ccccc1 (stereo not given) | – | – | – | – | – | – | – | – | 64% | 51% | 0.063 mg/kg | RD1000 (Rattus norvegicus [14]): 5.8 mg/kg; RBF (Canis familiaris [17]): Significant activity; RVR (Canis familiaris [18]): Significant activity
Br.CCN1CCc2c(cc(O)c(O)c2Cl)C(c2ccccc2)C1 (stereo not given) | Significant activity | Highly significant activity | 0.1 | >6072 | 0.045 mg/kg | 18 | 16% | – | 55% | 48% | 0.015 mg/kg | RD1000 (Rattus norvegicus [14]): 4.9 mg/kg
Cc1cccc(C2CN(Cc3ccco3)CCc3c2cc(O)c(O)c3Cl)c1 (stereo not given) | – | – | – | – | – | – | – | inactive | – | – | – | RD500 (Rattus norvegicus [22]): inactive; RBF (Canis familiaris [13]): inactive
